From ChEMBL document CHEMBL3875172, “Evaluation of the anti-malarial activity and cytotoxicity of 2,4-diamino-pyrimidine-based kinase inhibitors” (Eur J Med Chem, 2016) come the findings set out here.

Usually IC50 stands for the concentration at which inhibition is half-maximal. A word on the EC50: it is the midpoint of the concentration-response curve.

For data set [1], the system named is Plasmodium falciparum. Kind of data set: Antimalarial activity against Plasmodium falciparum 3D7 by high throughput screening assay. It counts as functional.
Data set [2] is described as follows: Cytotoxicity against human HepG2 cells at 10uM. As to conditions: hepg2, 10 µM. It counts as toxicity, cell-based.
Data set [3] can be described thus: Cytotoxicity against African green monkey Vero cells at 10 uM after 4 days by fluorescence assay. The data set is classed as toxicity, cell-based. The settings on record: chlorocebus sabaeus, 96 h. The method in brief:
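GFP-expressing Vero cells (stably transfected with pEGFP-N1), maintained in MEM with 10% heat-inactivated FBS, L-glutamine, pyruvate and geneticin. Seeded at 3.3 × 10^4 cells/ml onto compound at […] (so in the source), then incubated 4 days at 37 °C, 5% CO2. Read by bottom fluorescence (ex 530/em 590 nm) as percent cytotoxicity. Ellipticine positive control; 0.5% DMSO negative control.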

The subject of data set [4] is Plasmodium falciparum. Kind of data set: Antimalarial activity against multidrug-resistant Plasmodium falciparum K1 infected human erythrocytes assessed as reduction in parasite viability after 24 hrs by [3H]-hypoxanthine incorporation assay. It counts as functional. The method in brief: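 K1 parasites cultured in RPMI-1640 with 25 mM HEPES, 25 mM NaHCO3, 10% […] human serum and erythrocytes at 37 C, 3% CO2. Early ring-stage culture (1% parasitemia, 1.5% Hct) was exposed to compounds in duplicate for 24 h, then [3H]hypoxanthine was added for a further 18-20 h. Incorporation was scintillation-counted, and IC50 (50% growth reduction) was taken from fitted curves. The vehicle was 0.5% DMSO.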

In data set [5] the target is Tyrosine-protein kinase JAK2 (Homo sapiens, UniProt O60674). Kind of data set: Inhibition of human JAK2 using poly (Glu:Tyr) as substrate. The procedure, abridged:
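Antibody Beacon tyrosine kinase fluorescence assay, run as for EGFR. Reaction held 10 ng JAK2 enzyme, 0.1 mg/ml poly(Glu:Tyr) and 0.1 mg/ml ATP.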

Data set [6] is described as follows: Cytotoxicity against human A549 cells after 72 hrs by MTT assay. It counts as toxicity, cell-based. The method in brief:
(§1)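 Dose-response MTT assay in cells grown in DMEM with 10% FBS, penicillin and streptomycin at 37 °C, 5% CO2. Cells were precultured 16–18 h, then exposed to compound for 72 h. MTT was added for 3 h, formazan dissolved in DMSO, and absorbance read at 570 nm. Gefitinib positive control; 0.5% DMSO negative control.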
(Formazan colour is commonly taken as a measure of viable cells.)

In data set [7] the target is T1, Tyrosine-protein kinase JAK3 (Homo sapiens, UniProt P52333).
T1 sequence (P52333 whole entry): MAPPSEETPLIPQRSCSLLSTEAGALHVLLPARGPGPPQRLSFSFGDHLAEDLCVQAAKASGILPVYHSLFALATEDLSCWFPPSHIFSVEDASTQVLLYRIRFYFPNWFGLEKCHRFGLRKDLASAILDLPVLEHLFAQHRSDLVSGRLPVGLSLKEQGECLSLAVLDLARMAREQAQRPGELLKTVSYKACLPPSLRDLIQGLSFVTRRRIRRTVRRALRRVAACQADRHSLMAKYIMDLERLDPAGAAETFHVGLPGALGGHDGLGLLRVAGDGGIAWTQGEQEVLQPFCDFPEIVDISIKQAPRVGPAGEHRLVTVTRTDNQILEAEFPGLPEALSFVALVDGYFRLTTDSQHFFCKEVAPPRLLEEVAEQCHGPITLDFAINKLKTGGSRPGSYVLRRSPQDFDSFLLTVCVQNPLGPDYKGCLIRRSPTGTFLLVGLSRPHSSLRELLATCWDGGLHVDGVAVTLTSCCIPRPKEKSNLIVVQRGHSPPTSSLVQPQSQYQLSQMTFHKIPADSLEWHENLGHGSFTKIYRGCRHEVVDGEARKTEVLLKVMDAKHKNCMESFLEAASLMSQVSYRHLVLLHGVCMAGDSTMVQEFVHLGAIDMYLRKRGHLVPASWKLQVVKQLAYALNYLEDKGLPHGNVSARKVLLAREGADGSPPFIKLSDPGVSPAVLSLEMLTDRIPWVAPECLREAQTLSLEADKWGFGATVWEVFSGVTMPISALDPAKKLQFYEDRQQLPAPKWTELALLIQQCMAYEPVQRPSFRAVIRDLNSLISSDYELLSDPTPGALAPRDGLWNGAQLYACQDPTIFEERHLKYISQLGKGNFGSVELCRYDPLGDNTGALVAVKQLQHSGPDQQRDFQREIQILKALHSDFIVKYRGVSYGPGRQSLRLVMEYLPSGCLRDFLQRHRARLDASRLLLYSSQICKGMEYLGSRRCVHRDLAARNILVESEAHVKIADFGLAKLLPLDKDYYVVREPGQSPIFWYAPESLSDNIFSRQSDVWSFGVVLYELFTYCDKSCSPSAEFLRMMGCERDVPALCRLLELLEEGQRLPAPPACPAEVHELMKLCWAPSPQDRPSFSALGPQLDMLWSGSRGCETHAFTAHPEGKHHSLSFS
Kind of data set: Inhibition of human JAK3 using poly (Glu:Tyr) as substrate. The procedure, abridged:
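Antibody Beacon tyrosine kinase fluorescence assay, run as for EGFR. Reaction held 3 ng JAK3 enzyme, 0.1 mg/ml poly(Glu:Tyr) and 0.1 mg/ml ATP.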

Data set [8] can be described thus: Cytotoxicity against African green monkey Vero cells after 72 hrs by MTT assay. The data set is classed as toxicity, cell-based, Chlorocebus sabaeus. The procedure, abridged:
as §1

For data set [9], the target named is Epidermal growth factor receptor (Homo sapiens, UniProt P00533). As to the kind of experiment: Inhibition of human EGFR using poly (Glu:Tyr) as substrate measured for 1.5 hrs by oregon green 488 dye-based fluorescence assay.
Sequence of Epidermal growth factor receptor (P00533 whole entry): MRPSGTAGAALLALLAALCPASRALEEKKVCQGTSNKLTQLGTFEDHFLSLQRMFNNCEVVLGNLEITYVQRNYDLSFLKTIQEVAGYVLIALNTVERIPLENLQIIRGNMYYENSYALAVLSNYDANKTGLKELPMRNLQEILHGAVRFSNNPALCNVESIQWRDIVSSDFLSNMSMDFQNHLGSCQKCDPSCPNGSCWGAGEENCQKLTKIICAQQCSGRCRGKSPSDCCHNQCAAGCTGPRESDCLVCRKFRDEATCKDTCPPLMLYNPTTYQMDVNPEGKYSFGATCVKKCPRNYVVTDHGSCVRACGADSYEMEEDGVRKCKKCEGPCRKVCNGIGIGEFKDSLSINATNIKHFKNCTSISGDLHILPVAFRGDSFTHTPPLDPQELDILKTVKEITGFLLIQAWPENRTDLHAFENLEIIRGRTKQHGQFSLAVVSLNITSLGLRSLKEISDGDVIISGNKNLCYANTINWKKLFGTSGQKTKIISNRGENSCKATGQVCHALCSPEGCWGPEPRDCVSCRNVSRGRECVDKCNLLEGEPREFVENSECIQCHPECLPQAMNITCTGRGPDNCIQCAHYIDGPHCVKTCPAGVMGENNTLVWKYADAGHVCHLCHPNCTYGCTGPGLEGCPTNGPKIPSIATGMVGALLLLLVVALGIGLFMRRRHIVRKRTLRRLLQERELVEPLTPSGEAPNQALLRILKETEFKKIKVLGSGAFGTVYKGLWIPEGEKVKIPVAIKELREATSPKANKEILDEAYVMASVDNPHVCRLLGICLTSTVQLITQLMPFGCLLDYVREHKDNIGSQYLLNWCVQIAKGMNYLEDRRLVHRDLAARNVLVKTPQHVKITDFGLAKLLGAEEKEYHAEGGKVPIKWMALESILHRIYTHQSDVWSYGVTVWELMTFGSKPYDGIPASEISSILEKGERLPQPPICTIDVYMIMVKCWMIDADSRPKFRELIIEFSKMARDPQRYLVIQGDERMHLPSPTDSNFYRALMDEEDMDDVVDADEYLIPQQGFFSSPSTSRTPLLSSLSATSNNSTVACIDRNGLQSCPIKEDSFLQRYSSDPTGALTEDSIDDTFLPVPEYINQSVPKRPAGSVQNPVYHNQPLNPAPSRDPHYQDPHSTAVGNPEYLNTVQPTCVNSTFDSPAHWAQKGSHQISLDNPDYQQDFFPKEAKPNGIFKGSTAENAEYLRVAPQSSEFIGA

Sequence of Tyrosine-protein kinase JAK2 (O60674 whole entry): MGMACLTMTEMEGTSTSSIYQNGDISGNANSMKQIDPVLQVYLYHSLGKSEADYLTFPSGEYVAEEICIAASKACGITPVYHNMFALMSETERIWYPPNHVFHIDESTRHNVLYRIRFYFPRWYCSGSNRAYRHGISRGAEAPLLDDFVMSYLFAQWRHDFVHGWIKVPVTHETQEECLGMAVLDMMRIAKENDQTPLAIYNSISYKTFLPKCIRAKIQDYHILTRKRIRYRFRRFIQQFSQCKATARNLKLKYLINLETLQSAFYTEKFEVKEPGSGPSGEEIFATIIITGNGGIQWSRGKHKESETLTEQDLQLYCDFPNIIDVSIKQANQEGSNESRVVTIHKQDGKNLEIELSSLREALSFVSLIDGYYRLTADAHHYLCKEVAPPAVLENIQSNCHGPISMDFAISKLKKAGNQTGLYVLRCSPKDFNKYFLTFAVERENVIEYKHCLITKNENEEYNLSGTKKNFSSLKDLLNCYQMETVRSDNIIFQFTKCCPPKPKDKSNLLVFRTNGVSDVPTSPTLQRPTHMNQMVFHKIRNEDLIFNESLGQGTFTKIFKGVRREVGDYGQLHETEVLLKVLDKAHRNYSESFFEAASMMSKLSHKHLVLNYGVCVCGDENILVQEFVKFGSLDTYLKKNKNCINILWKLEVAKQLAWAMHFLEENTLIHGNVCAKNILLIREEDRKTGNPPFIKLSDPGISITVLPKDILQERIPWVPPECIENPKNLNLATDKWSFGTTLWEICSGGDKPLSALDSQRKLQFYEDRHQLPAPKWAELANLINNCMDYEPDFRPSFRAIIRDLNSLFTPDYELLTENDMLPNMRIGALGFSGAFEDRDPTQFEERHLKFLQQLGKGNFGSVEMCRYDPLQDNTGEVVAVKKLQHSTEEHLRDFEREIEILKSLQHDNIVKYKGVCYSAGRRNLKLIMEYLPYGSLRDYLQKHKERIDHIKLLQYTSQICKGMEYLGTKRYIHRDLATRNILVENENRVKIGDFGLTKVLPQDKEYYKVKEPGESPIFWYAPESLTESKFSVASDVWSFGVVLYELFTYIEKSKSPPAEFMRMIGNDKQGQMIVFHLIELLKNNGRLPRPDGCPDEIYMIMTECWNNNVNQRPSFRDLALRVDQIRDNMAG

`CNC(=O)c1cnc(Nc2ccc(N3CCOCC3)cc2)nc1Nc1cccc(OC(C)C)c1`: the IC50 in the data set on Plasmodium falciparum [1] amounted to 0.759 µM. This compound also returned an Activity in [2] of 19%.

For the compound `Cc1cccc(Nc2ncc(C(N)=O)c(Nc3cccc(C)c3)n2)c1`, in [3], the Activity is reported as 96%.

Regarding `Cc1cc(Nc2ncc(C#N)c(Nc3cccc(S(N)(=O)=O)c3)n2)ccc1N1CCN(C)CC1`, in the data set with Plasmodium falciparum [4], the IC50 worked out at 5.56 µM. The compound also yielded an Activity in data set [3] of 94%.

The compound `Cc1cccc(Nc2ccnc(Nc3cccc(C)c3)n2)c1` returned an Activity in data set [3] of 94%.

For `NC(=O)c1ccccc1Nc1ccnc(Nc2ccc(N3CCOCC3)cc2)n1`, the IC50 in the data set on Plasmodium falciparum [4] stood at 4.39 µM. For the same compound, the Activity in data set [3] came to 68%.

For the compound `CCN(CC)CCCC(C)Nc1ccnc2cc(Cl)ccc12` (stereo not drawn) [CHLOROQUINE], the Activity in data set [3] is on record as 45%.

For the compound `Cc1cc(Nc2nccc(Nc3cccc(S(N)(=O)=O)c3)n2)ccc1N1CCN(C)CC1`, the IC50 in the data set on Plasmodium falciparum [4] was 3.86 µM; in data set [5], 0.126 µM; in data set [7], 4.1 µM; in data set [9], > 150 µM. The EC50 at 72 h was 4.2 µM in data set [6] and > 100 µM in [8]. Also, the Activity in data set [3] worked out at 66%.

Consider `Cc1cc(Nc2ncc(C#N)c(Nc3cccc(S(=O)(=O)NC(C)(C)C)c3)n2)ccc1N1CCN(C)CC1`, for which the half-inhibitory concentration (IC50) was 4.56 µM in the data set with Plasmodium falciparum [4], > 100 µM in data set [5], > 100 µM in data set [7] and > 150 µM in [9]. The EC50 at 72 h in data set [6] is > 100 µM; in data set [8], 45.4 µM. Besides, the Activity in data set [3] amounted to 31%.

In the case of `C[C@H]1[C@@H](O)O[C@@H]2O[C@@]3(C)CC[C@H]4[C@H](C)CC[C@@H]1[C@@]24OO3` [ARTENIMOL], the IC50 in the data set on Plasmodium falciparum [4] was found to be 0.00254 µM.

Compound `Cc1cccc(Nc2ncc(C#N)c(Nc3cccc(C)c3)n2)c1` had an Activity in [3] of 40%.

For the compound `Cc1cc(Nc2nccc(Nc3ccccc3C(N)=O)n2)ccc1N1CCN(C)CC1`, the half-maximal inhibitory concentration (IC50) with Plasmodium falciparum [4] is 1.06 µM. In addition, in data set [3], the Activity was determined as 92%.

Consider `Cc1cccc(Nc2ccnc(Nc3ccc(N4CCN(C)CC4)cc3)n2)c1`, for which the IC50 with Plasmodium falciparum [4] was 0.431 µM; in data set [5] it was 0.14 µM; in data set [7], 2.1 µM; in data set [9] it was 11 µM. Further, the EC50 at 72 h in [6] came to 7.1 µM; in data set [8] it was 1 µM. Further, the Activity in data set [3] turned out to be 94%.

The compound `CN1CCN(c2ccc(Nc3ncc(C#N)c(Nc4ccccc4C(N)=O)n3)cc2)CC1` showed an IC50 with Plasmodium falciparum [1] of 0.04 µM. Further, the Activity in data set [2] was 43%.

In the case of `CNC(=O)c1cnc(Nc2ccc(N3CCN(C)CC3)cc2)nc1Nc1cccc([N+](=O)[O-])c1`, half-maximal inhibition with Plasmodium falciparum [1] (IC50) was put at 0.138 µM. Moreover, in data set [2], the Activity is given as 16%.

Compound `Cc1cccc(Nc2ccnc(Nc3ccc(N4CCOCC4)cc3)n2)c1` showed an Activity in data set [3] of 74%.

Take `CN1CCN(c2ccc(Nc3nccc(Nc4ccccc4C(N)=O)n3)cc2)CC1`: the half-maximal inhibitory concentration (IC50) in the data set with Plasmodium falciparum [4] was 1.5 µM. In data set [3], the Activity is 91%.

`COc1cnc(Nc2ccc(N3CCN(C)CC3)c(C)c2)nc1Nc1cccc(S(N)(=O)=O)c1`: the IC50 in the data set with Plasmodium falciparum [4] was 5.26 µM. The same compound showed an Activity in data set [3] of 88%.

The compound `c1cc(Nc2ccc(N3CCOCC3)cc2)nc(Nc2ccc(N3CCOCC3)cc2)n1` showed an Activity in data set [3] of 25%.

For the compound `NS(=O)(=O)c1cccc(Nc2ccnc(Nc3ccc(N4CCOCC4)cc3)n2)c1`, the half-maximal inhibitory concentration (IC50) is 8.97 µM in the data set with Plasmodium falciparum [4], 0.129 µM in [5], 7.1 µM in [7] and > 100 µM in data set [9]. The EC50 at 72 h in data set [6] was 9.4 µM; in data set [8], 37 µM. For the same compound, the Activity in [3] was found to be 35%.

Consider `Cc1cccc(Nc2ccnc(Nc3ccc(N4CCN(C)CC4)c(C)c3)n2)c1`, for which the IC50 in the data set on Plasmodium falciparum [4] is 0.647 µM; in data set [5], 0.05 µM; in data set [7], 1.8 µM; in data set [9], > 150 µM. Moreover, the EC50 at 72 h in data set [6] stood at 3.5 µM; in data set [8], 2 µM. This compound also returned an Activity in data set [3] of 94%.

Turning to `O[C@@H](c1cc(C(F)(F)F)nc2c(C(F)(F)F)cccc12)[C@H]1CCCCN1` [(S,R)-MEFLOQUINE], the IC50 in the data set on Plasmodium falciparum [4] came out at 0.07 µM.

Regarding `CN1CCN(c2ccc(Nc3nccc(Nc4cccc(S(N)(=O)=O)c4)n3)cc2)CC1`, the concentration for half-maximal inhibition (IC50) with Plasmodium falciparum [4] turned out to be 7.25 µM. In data set [3], this compound had an Activity of 80%.

On to `Cc1cc(Nc2ncc(C#N)c(Nc3cccc(S(C)(=O)=O)c3)n2)ccc1N1CCN(C)CC1`, for which, in the data set on Plasmodium falciparum [4], the half-maximal inhibitory concentration (IC50) came out at 4.72 µM. The compound further returned an Activity in data set [3] of 92%.

In the case of `Cc1cc(Nc2ncc(C#N)c(Nc3ccccc3C(N)=O)n2)ccc1N1CCN(C)CC1`, the IC50 came out at 3.93 µM in the data set on Plasmodium falciparum [4] and 0.009 µM in the data set on Plasmodium falciparum [1]. Besides, the figures for the Activity in data set [3] and in data set [2] were 94% and 99%, respectively.

In data set [3], `Cc1cc(Nc2nc(Nc3cccc(S(N)(=O)=O)c3)ncc2C#N)ccc1N1CCN(C)CC1` yielded an Activity of 33%.
